In general, IC50 refers to the midpoint of a concentration-inhibition curve. High values mean weaker potency in that assay, low ones greater potency in that assay.

Test [1] deals with A549. Kind of test: Cytotoxicity against human A549 cells after 48 hrs by MTT assay. To be noted: A549, 48 h. Type of test: functional, cell-based. In a few lines: (§1)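 Cells were exposed to drug for 48 h, then given MTT in RPMI-1640 for a further 4 h at 37 °C. Formazan was dissolved in DMSO and absorbance read at 570 nm after 5 min. Each assay was run in triplicate in three independent experiments. IC50 (50% inhibition of viability) was computed by dose-effect analysis.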
(Tetrazolium dyes change colour on reduction, which living cells bring about.)

The nature of test [2]: Cytotoxicity against human SGC cells after 48 hrs by MTT assay. Type of test: functional, cell-based. In a few lines:
as §1

Another test relates to HCT-116. Briefly: Cytotoxicity against human HCT116 cells after 48 hrs by MTT assay. Type of test: functional, cell-based. To be noted: HCT-116, 48 h. The method in brief: as §1
In a further test the test system is MCF7. Briefly: Cytotoxicity against human MCF7 cells after 48 hrs by MTT assay. Type of test: functional, cell-based. To be noted: MCF7, 48 h. The method in brief:
as §1

Test [3] has as its system K562. Briefly: Cytotoxicity against human K562 cells after 48 hrs by MTT assay. Type of test: functional, cell-based. To be noted: K562, 48 h. In a few lines:
as §1

Test [4] concerns K562. Briefly: Cytotoxicity against human multidrug-resistant K562 cells after 48 hrs by MTT assay. To be noted: K562, 48 h. Type of test: functional, cell-based. In a few lines:
as §1

In test [5] the target is Tubulin. Briefly: Inhibition of tubulin polymerization in human MCF7 cells by fluorometric analysis. In a few lines:
(§2)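 Tubulin polymerization was run at 37 °C in 80 mM PIPES (pH 6.9) with 20% glycerol, 1 mM GTP, 2.0 mM MgCl2 and 0.5 mM EGTA. It was followed kinetically on a fluorescence plate reader.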

For test [6], the target named is Tubulin. Briefly: Inhibition of tubulin polymerization in human K562 cells by fluorometric analysis. The method in brief: as §2
The subject of test [7] is A549. Kind of test: Cell cycle arrest in human A549 cells assessed as accumulation at G0/G1 phase at 2 uM after 48 hrs by flow cytometric analysis. Type of test: functional. In a few lines: (§3)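 A549 cells in exponential growth were treated for 48 h, washed twice in PBS and fixed in 75% ethanol. They were then incubated for 0.5 h at 37 °C and stained with propidium iodide for 15 min. DNA content was read on a FACSCalibur flow cytometer.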
In general terms: A flow cytometer gives signals particle by particle.

The subject of test [8] is A549. Briefly: Cell cycle arrest in human A549 cells assessed as accumulation at G2/M phase at 2 uM after 48 hrs by flow cytometric analysis. Type of test: functional. In a few lines:
as §3

Test [9] concerns A549. Kind of test: Cell cycle arrest in human A549 cells assessed as accumulation at S phase at 2 uM after 48 hrs by flow cytometric analysis. Type of test: functional. The method in brief: as §3

`CCn1c2ccncc2c2cc(C(=O)c3ccc(OC)cc3)ccc21`: the IC50 with A549 [1] came to 20.5 µM; in test [2] it was 17.8 µM; with HCT-116, 70.2 µM; in the test on MCF7, 3.85 µM; in the test on K562 [3], 6.39 µM; in the test on K562 [4], 2.09 µM.
`CCn1c2ccncc2c2cc(C(=O)c3ccc(N)cc3)ccc21`: the IC50 with A549 [1] was 49.3 µM; in test [2], greater than 100 µM; in the test with HCT-116, 40.6 µM; in the test on MCF7 it was 5.04 µM; with K562 [3], 13.4 µM; in the test with K562 [4] it was 23.3 µM.
In turn, `CC(C)n1c2ccncc2c2cc(C(=O)c3ccccc3)ccc21` yielded an IC50 in the test on K562 [3] of 6.46 µM.
In the case of `CCn1c2ccncc2c2cc(C(=O)c3ccc(S(C)(=O)=O)cc3)ccc21`, the 50% inhibitory concentration (IC50) with A549 [1] turned out to be 24.2 µM; in test [2] it was 24.9 µM; with HCT-116, 37.8 µM; in the test with MCF7 it was 3.28 µM; in the test on K562 [3], 5.26 µM; in the test with K562 [4], 0.66 µM. For the same molecule, the IC50 at Tubulin [5] and at Tubulin [6] was 4.3 µM in each case. In addition, the figures for the Activity with A549 [7], in the test on A549 [8] and in the test with A549 [9] were 10.29%, 63.12% and 26.59%, respectively.
`CCn1c2ccncc2c2cc(C(=O)c3ccccc3)ccc21`: the 50% inhibitory concentration (IC50) in the test on A549 [1] came to 23.2 µM; in test [2], 11.8 µM; in the test with HCT-116, 8.63 µM; in the test on MCF7, 8.36 µM; with K562 [3], 4.96 µM; with K562 [4], 9.09 µM.
As to `CCn1c2ccncc2c2cc(C(=O)c3ccc([N+](=O)[O-])cc3)ccc21`, the IC50 with A549 [1] was 29.1 µM; in test [2], greater than 100 µM; in the test on HCT-116, 59.2 µM; in the test on MCF7 it was 3.21 µM; in the test on K562 [3] it was 16.8 µM; in the test with K562 [4], 3.68 µM.
In the case of `CCn1c2ccc(C(=O)c3ccccc3)cc2c2c[n+](CC)ccc21`, the 50% inhibitory concentration (IC50) is greater than 100 µM in the test with A549 [1]; greater than 100 µM in test [2]; greater than 100 µM in the test on HCT-116; 12 µM in the test on MCF7; greater than 100 µM in the test on K562 [3]; greater than 100 µM with K562 [4].
In the case of `CCn1c2ccncc2c2cc(C(=O)c3ccccc3Cl)ccc21`, the IC50 came out at 41.4 µM in the test with A549 [1]; 38.6 µM in test [2]; 42.3 µM in the test with HCT-116; 21 µM in the test on MCF7; 13.7 µM with K562 [3]; 7.08 µM in the test on K562 [4].
Regarding `CCn1c2ccncc2c2cc(C(=O)c3ccc(Cl)cc3)ccc21`, the IC50 turned out to be 27.2 µM in the test on A549 [1]; 62.5 µM in test [2]; 62.6 µM with HCT-116; 30.6 µM in the test on MCF7; 4.69 µM with K562 [3]; 1.58 µM with K562 [4].
For the molecule `CCn1c2ccc(C(=O)c3ccc(Br)cc3)cc2c2c[n+](CC)ccc21`, the IC50 in the test with A549 [1] is greater than 100 µM; in test [2], greater than 100 µM; in the test with HCT-116 it was greater than 100 µM; in the test on MCF7 it was 56 µM; in the test with K562 [3] it was greater than 100 µM; in the test on K562 [4] it was greater than 100 µM.
On to `CCn1c2ccncc2c2cc(C(=O)c3ccc(Br)cc3)ccc21`, for which the IC50 was 35.1 µM in the test with A549 [1]; 34 µM in [2]; 24.3 µM in the test on HCT-116; greater than 100 µM in the test on MCF7; 2.11 µM in the test with K562 [3]; 1.58 µM in the test on K562 [4].
On to `CCn1c2ccncc2c2cc(C(=O)c3cccc(OC)c3)ccc21`, for which the IC50 in the test on A549 [1] worked out at 21.4 µM; in [2], 18.7 µM; in the test on HCT-116 it was 34.3 µM; in the test on MCF7 it was 9.99 µM; in the test with K562 [3], 6.42 µM; in the test with K562 [4] it was 1.57 µM.
Molecule `Cn1c2ccncc2c2cc(C(=O)c3ccccc3)ccc21` returned an IC50 with K562 [3] of 4.82 µM.
Take `CCn1c2ccncc2c2cc(C(=O)c3ccccc3F)ccc21`: the half-inhibitory concentration (IC50) with A549 [1] was found to be 46.8 µM; in test [2] it was 35.6 µM; with HCT-116, 35.9 µM; with MCF7, 4.74 µM; in the test with K562 [3], 12.2 µM; in the test on K562 [4] it was 1.45 µM.

The values are drawn from ChEMBL document CHEMBL1759850, “Design, synthesis, and biological evaluation of novel γ-carboline ketones as anticancer agents” (Eur J Med Chem, 2011).
